# Test results from the EternaBench riboswitch data.
# Tested on: MS2 coat protein
# Experiment: apparent Kd, MS2 coat protein; higher = weaker binding; RNA-MaP array; FMN 200 µM where present
# Summary of the method: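 Stalled E. coli RNA polymerase transcribed each design on Illumina sequencing-chip clusters. The clusters were titrated with SNAP-549-labelled MS2 coat protein, starting at 0.7 or 1.5 nM and doubling up to 3 µM, first without ligand and then with constant ligand, in 100 mM Tris-HCl pH 7.5, 80 mM KCl, 4 mM MgCl2, BSA, DTT, yeast tRNA and Tween-20. Green signal was normalised to red-channel RNA signal and to the control-cluster median Fmax. The apparent Kd is the median of filtered binding-curve fits made for each cluster.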
# [1] = designed as: OFF switch for flavin mononucleotide, no ligand
# [2] = ligand present: flavin mononucleotide, designed as: OFF switch for flavin mononucleotide
# [3] = designed as: ON switch for flavin mononucleotide, no ligand
# [4] = ligand present: flavin mononucleotide, designed as: ON switch for flavin mononucleotide
Sequence,apparent Kd [1] [µM],apparent Kd [2] [µM],apparent Kd [3] [µM],apparent Kd [4] [µM]
AACGUGGCAAAGGAUAUCCACACGGCAAAGCCGGGAGAAGGUUGCACAUGAGGAUCACCCAUGUGAACCAAACA,0.0149,0.0178,–,–
CACGUCCUCACAGGAUAUGCUGGACUUUGUCCAGCAGAAGGGUGACAUGAGGAUCACCCAUGUAAAAGGACGUGUAUAUUUAAU,–,–,0.515,0.0415
GGGCCCGGUGUGAGGAUAUGGGCCCGGAAACGGGCCCAGAAGGCACAUGAGGAUCACCCAUGUAAGCCGGGCCC,0.0154,0.0157,–,–
UUUUAACAUGAGGAUCACCCAUGUGAGGAUAUCGAAAUUUAUAUUUAUAUUUAUUAAUCGAGAAGGCACAUUUU,0.132,0.162,–,–
GCGUAAUAGGUGUAGCUAGUCAUUCAAGAAGGGUGGAGAACAUGAGGAUCACCCAUGUGGUUUAUACAGGAUAUUGAUAUACGC,–,–,0.258,0.0512
UGUCGGAGCAGAGGAUAUUACAUGAGGAUCACCCAUGUAUGAACCAAUAGCUGGCAACAGCAAUGUAAGAAGGCUGCUCCGACA,0.0128,0.168,–,–
CUGUGACGGUGCGCAAGUGGACGGAGAAGGGACACAUGAGGAUCACCCAUGUGGGCCUGCUAUUGUCAGGAUAUCCGUUCGUAC,0.00626,0.00662,–,–
UUUUAACAUGAGGAUCACCCAUGUGAGGAUAUCGAAAUUUAUAUUAAUAUUAUUAUAUCGAGAAGGCACAUUUU,0.0923,0.0913,–,–
AUAGCUCUCUAGAAGGACCAAGCAGUAUACCAUCAGGUAUAUACGCUAGGUAGGAUAUGGGACAUGAGGAUCACCCAUGUGUAG,–,–,0.0539,0.0339
GGAUGGACCCAGAAGGGCAGAUCCCGAGGAAUUUGAGAUGAGCGGAUAUGUAGGAUAUGGGUGGACAUGAGGAUCACCCAUGUC,–,–,0.176,0.0426
AAGUCGAGUAAUAAAUAAGAUCUACAUGAGGAUCACCCAUGUAAGGAUAUGCAGUGGAAUACACUGCAGAAGGUACAUCUCGAC,0.014,0.035,–,–
AAAAAAAAAAGACAGGAUAUACAAUAUAUUACAUGAGGAUCACCCAUGUUUUUUUUUUAAUUAAAGUAGAAGGGUCAAAAAAAAAA,–,–,0.0522,0.04
GCGAAGAACGAGAAGGCCACUACAUGAGGAUCACCCAUGUCGUGGAGUAUUGGAGGAUAUCGAUCGGCGUCUCAUGAGGACAUA,0.00573,0.00561,–,–
AAAUUGCUAGAGGAUAUCGGAUAGGAUCUAUUACGAGAAGGUUGGACAUGAGGAUCACCCAUGUUCUGUUGGGA,0.0238,0.0235,–,–
GUCAGCUCGUGAGGAUAUACAACACUGCUUCGGCAGUGUAUUAAGAUCACAUGAGGAUCACCCAUGUAGAAGGCACGAACUGAU,0.0129,0.212,–,–
UCUAUGUAGAUUCGUCAAUACAGUAAGGAUAUGAGAUACAUGAGGAUCACCCAUGUGCAUGUGGAUUAGAAGGUACAAUUAACU,0.0837,0.0739,–,–
AACACGAGAGGUGUUAUCUAACCACAUGAGGAUCACCCAUGUAAGGAUAUCGCGGCUAUCGGCAUCGAGAAGGUACAGGGUGCA,0.0442,0.0936,–,–
CGAUAUAUGAAGGGCGAAAACGCACAUGAGGAUCACCCAUGUAGAAGGCGAUCCGCAACGCGGAUCGAGGAUAUAUAGUAUACA,0.0211,0.023,–,–
CCUCCGUAUGAGGAUAUCGUCCAGGAAACUGGACGAGAAGGCAUGACAUGAGGAUCACCCAUGUUAACGUGAUG,0.0198,0.0521,–,–
ACUUUAUUUGAGAAGGUGAAGUGGAAACAUGAGGAUCACCCAUGUAAUAGGAAGCCUAUUUUUAUCAAGGAUAUCAAAUAAAGA,–,–,0.00789,0.00786
AGCUGUGGCCGAGGAUAUCUAAACCUUCAAACCGAAAUAUAAUCGGACAUGAGGAUCACCCAUGUAGAGAAGGCGGUCUCAGCA,0.0133,0.0288,–,–
GUUAUAAUUGAAGGAUAUCUAUAUCCAACAUGAGGAUCACCCAUGUUGAGGAUCACCCAUGUAAAGGAGAAGGUUAAUUAUAAU,–,–,0.0842,0.0252
GAGGAACAUGAGGAUCACCCAUGUGAGGAUAUGCAUAGUGAGCUAGUAGACGUUUAUUGCAGAAGGUACACUGA,0.0314,0.0236,–,–
UCGAGUCAUGAGAAGGGCUGAUGUUACAUGAGGAUCACCCAUGUCAUGGGCAGGAUAUCAUUGACACGGCUGUACCUUUCUUAC,–,–,0.149,0.0294
ACUUUAGUAUCACAUGUAUUACAUGAGGAUCACCCAUGUUACUAGGAUAUGUAUUAGAAUUUACAACAGAAGGAGUAAGAAUGU,0.00817,0.00983,–,–
AGUUGACGAGAAGGAUAUCCGAACCUUUAAAGAGGAGAAGGUCUAUCAACAUGAGGAUCACCCAUGUACAUCGCUCGGGUGUCC,0.0822,0.306,–,–
UGUCAAGCAGGAUAUGCACGUAAUAACAUGAGGAUCACCCAUGUGACCGAUUUAUAUUCUGCAGAAGGGCUUGGUU,0.0378,0.14,–,–
CGCCAAUUGGCACAGGAUAUGAGCAUGCUCACAUGAGGAUCACCCAUGUGAUUACCAACGCAAAAUCAGAAGGGUGCCCUCGUCA,–,–,0.147,0.0971

Sequence,apparent Kd [1] [µM],apparent Kd [2] [µM],apparent Kd [3] [µM],apparent Kd [4] [µM]
GAUCCGUCCUAGAAGGCCAUCCAACAUGAGGAUCACCCAUGUGCGGACUGGAGGAUAUAGGUGGGAUAGGCCUAGGGCCCGGUC,–,–,0.00743,0.00555
AAGUCUGGACGAGGAUAUCAGUUGUAUCUAGAUUCAACAUGAGGAUCACCCAUGUUGCAAUAGGGUGAGAAGGCGUUUGGGCAA,–,–,0.0799,0.0212
GCGUACAUAUCAGGAUAUCAUAUAAUUGUUUAUCUCAGUGUAUACAUGAGGAUCACCCAUGUUCUUGAGAAGGGAUAUGUACGC,0.00824,0.00868,–,–
AUCAGCUCGGCAGGAUAUACAUCACUGCUUCGGCAGUGUAUUAAGAUCACAUGAGGAUCACCCAUGUAGAAGGGCCGAGCUGAU,0.0341,0.389,–,–
AAUAGGUUUCCCGGUGGUUAAUACAUGAGGAUCACCCAUGUCAAGGAUAUAGCCGUAUAACCAGGUUAGAAGGUGACUAAAUGA,0.0675,0.12,–,–
UUCAUGUGAGGAUAUGCGGCGUCAGGUGGGCCUGUCGCUGAGCAGAAGGCACAUGAGGAUCACCCAUGUGCUCC,0.0317,0.0625,–,–
GCCAUCGCAUGAGGAUAUGCUCGGGUUUCCCGAGCAGAAGGCAUGUCGUAAGACAUGAGGAUCACCCAUGUAGUUAAGAUGGCA,–,–,0.915,0.0768
UAAUAUUUAUGAUAUUAUGACAGUAGAAGGCUAUACAUGUUGAUACAUGAGGAUCACCCAUGUAUAGAGGAUAUAUACAUAUAU,0.681,0.315,–,–
AGCUAUUACGAAGGAUAUUGUGACAUGAGGAUCACCCAUGUUUUCAUGAUUAAUUGUGAUCACGUCGAGAAGGUUGUACUAACA,–,–,0.0524,0.0545
GAGUGACAUGAGGAUCACCCAUGUGAGGAUAUCGGACGGACCUAGUUAACUUCCGCCGCGAGAAGGCACAUCGG,0.0987,0.0338,–,–
GAGUGACAUGAGGAUCACCCAUGUGAGGAUAUCGGACGGACCUUGUUGGCUUCCGCCGCGAGAAGGCACAUCGG,0.201,0.045,–,–
CCUCUACAUGAGGAUCACCCAUGUGAGGAUAUGCGAGGCGCGCCCGAUAGGCGCGCCGGUAGAAGGCAUGUGGU,0.0235,0.0505,–,–
UUGAGGUGCAAGAAGGGUCACAUGAGGAUCACCCAUGUCAUGUGAAGUCUCGAGAUUUUAUAUGGAUAGGAUAUUGCACCGAAC,–,–,0.197,0.0982
AAAAAACAUGAGGAUCACCCAUGUGAGGAUAUAGGAAAAAAAAAAAAAAAAAAAAAAACUAGAAGGCACAAAAA,0.0554,0.0746,–,–
CGAUAUGAUGCAGGAUAUCUAUCUUGAAUGAGGAGAGAAGGGCAAAGGGAGACAUAAGCCUUAUUACAUGAGGAUCACCCAUGU,0.0133,0.0113,–,–
CGAAGUACGUAAGGAUAUACCGUGAGGACAACGGUAGAAGGUACAACAACAUGAGGAUCACCCAUGUGGACCUCUCGGCGUUGU,0.394,0.617,–,–
UCUCGACAUGAGGAUCACCCAUGUCAGGAUAUUGUAUUGGAGGUGUUUAACCUUAUGGCAAGAAGGGAUGUGUG,0.024,0.0271,–,–
GUUUUUUCUCAUGUACAUGAGGAACAUGAGGAUCACCCAUGUAGAAGGAAUUUUUUUAAGUUUAGUUAGGAUAUACAUAUAUUG,0.0488,0.0286,–,–
GUGACGAAUGUAGGAUAUGCUGACCAAUGGUCAGCAGAAGGACAUGAGGAUCACCCAUGUCAUCCUUAUAAUGAAUAACGUCAC,0.0135,0.0186,–,–
CAGUAGAUCCGAGGAUAUACAAUCCGGAAACGGUACAUGAGGAUCACCCAUGUAGAAGGCGGAUCUACAGGUACUAAAGUACCU,0.00556,0.00831,–,–
GGAUAGGACAGAGGAUAUACGUGCUAGAGAUACUAGCAAAAUUCCCUCACAUGAGGAUCACCCAUGUAGAAGGCUGUCCUAUCG,0.00568,0.0496,–,–
AGUGUCAUCCAGAAGGAGAUGGACAUGAGGAUCACCCAUGUUCCAUGAUCUAGGAUAUGGAUGAUACAGCUACGUUUCGUAGCA,–,–,0.00461,0.00473
CCCUCACAUGAGGAUCACCCAUGUCAGGAUAUCUAGUCAGACAGUAUAGCACUGCUGAAGAGAAGGGACGUAAA,0.0164,0.02,–,–
GUUUUGGGAGGAUAUAUGUGGAUUAUUUUUAUAUGUUAUUUACAUGAGGAUCACCCAUGUAGAAGGUCUAGAGC,0.163,0.249,–,–
AACUCGUCAGGAUAUGCGCACAGAUAAUACGCUACACAAUUGCAGAAGGGACAUGAGGAUCACCCAUGUAAAUA,0.039,0.0262,–,–
GCUCGAUGCGCUGAGCACAUGAGGAUCACCCAUGUAAAUGGUCAGGAUAUUUACGUGCUUUAUGUAGAGAAGGGACUAUCGAGC,–,–,0.63,0.0593
UUUAACUGCUAGAAGGGUGACAUGAGGAUCACCCAUGUGCUAGGCGUGCAUAAGCACCCUUAGCCACAGGAUAUAGUAGUUGAC,–,–,0.112,0.0645
